What is called IC50 is the midpoint of a concentration-inhibition curve. Usually MTD stands for the highest dose tested that stayed within the study's limit of toxicity.

One data set concerns K562. In words: Inhibition of human K562 cell proliferation by sulphorodhamine B assay. Type of data set: functional, cell-based.
Another data set has as its system A549. Briefly: Antitumor activity against human A549 cells after 5 days by MTT assay. The conditions noted are these: A549, 120 h. The data set is classed as functional, cell-based. In outline:
(§1)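 Five human cancer lines (prostate PC-3, glioblastoma U373-MG, colorectal LoVo, NSCLC A549, breast MCF-7) plated at 10⁴ to 3×10⁴ cells/mL depending on cell type, allowed 24 h to attach, then cultured 120 h with or without drug at nine concentrations. MTT reduction to formazan read at 570 nm (reference 630 nm).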
(In general: Formazan colour is commonly taken as a measure of viable cells.)

Data set [1] is described as follows: Inhibition of mouse NIH/3T3 cell proliferation by MTT assay. Type of data set: cell-based. The conditions noted are these: NIH3T3.
For the next data set, the system named is A-431. In words: Inhibition of human A431 cell proliferation by MTT assay. Type of data set: functional, cell-based.
A further data set deals with V79. Briefly: Inhibition of chinese hamster V79 cell proliferation assessed as bromodeoxyuridine incorporation during DNA synthesis after 48 hrs by ELISA. Conditions: Cricetulus griseus, V79, 48 h. For orientation: ELISA stands for enzyme-linked immunosorbent assay.
In another data set the test system is KB. In words: Inhibition of human KB cell proliferation by MTT assay. The data set is classed as functional, cell-based.
The nature of data set [2]: Toxicity in ip dosed B6D2F1 mouse assessed as maximum tolerated dose after 28 days. The data set is classed as organism-based. The conditions noted are these: in vivo. In outline:
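Healthy mice, three per group, each given a single ip dose and observed for up to 28 days. The MTD index is the highest single dose given without causing any deaths in the group.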

A further data set concerns LoVo. Briefly: Antitumor activity against human LoVo cells after 5 days by MTT assay. Type of data set: functional, cell-based. Conditions: 120 h. The procedure, abridged:
as §1

Data set [3] has as its system MCF7. In words: Antitumor activity against human MCF7 cells after 5 days by MTT assay. Type of data set: functional, cell-based. Conditions: MCF7, 120 h. The procedure, abridged: as §1
Data set [4] has as its system HeLa. In words: Inhibition of human HeLa cell proliferation assessed as bromodeoxyuridine incorporation during DNA synthesis after 48 hrs by ELISA. Type of data set: functional, cell-based.
Data set [5] has as its target DNA topoisomerase 2-alpha (Homo sapiens) (UniProt P11388). In words: Inhibition of topoisomerase 2-mediated DNA relaxation activity in human HeLa cells by Oomori method. Type of data set: cell-based.
In data set [6] the test system is HeLa. In words: Inhibition of human HeLa cell proliferation. The data set is classed as functional, cell-based.
In data set [7] the test system is MCF7. In words: Inhibition of human MCF7 cell proliferation by MTT assay. The data set is classed as functional, cell-based.
Data set [8] relates to MCF7. In words: Inhibition of human MCF7 cell proliferation after 5 days by MTT assay. The data set is classed as functional, cell-based. Conditions: MCF7, 120 h. The procedure, abridged:
as §1

In another data set the test system is SK-MEL. Briefly: Inhibition of human SK-MEL cell proliferation by MTT assay. Type of data set: functional, cell-based.
In another data set the test system is PC-3. Briefly: Antitumor activity against human PC3 cells after 5 days by MTT assay. The conditions noted are these: PC-3, 120 h. Type of data set: functional, cell-based. In outline:
as §1

A further data set relates to MG-63. In words: Inhibition of human MG63 cell proliferation assessed as bromodeoxyuridine incorporation during DNA synthesis after 48 hrs by ELISA. The data set is classed as functional, cell-based. The conditions noted are these: MG-63, 48 h.
A further data set concerns SW480. In words: Inhibition of human SW480 cell proliferation by MTT assay. The data set is classed as functional, cell-based.
Another data set deals with MC3T3-E1. In words: Inhibition of mouse MC3T3-E1 cell proliferation after 48 to 72 hrs. The data set is classed as functional, cell-based.
Data set [9] relates to NCI-H460. Briefly: Induction of apoptosis in human NCI-H460 cells at 120 uM by sulphorodhamine B assay. The data set is classed as functional.
The next data set relates to EJ. Briefly: Inhibition of human EJ cell proliferation by MTT assay. The data set is classed as functional, cell-based.
Data set [10] can be described thus: Antitumor activity against human U373MG cells after 5 days by MTT assay. The data set is classed as functional, cell-based, U-373MG ATCC. The conditions noted are these: U373 MG, 120 h. The procedure, abridged:
as §1

Data set [11] relates to NCI-H460. Briefly: Inhibition of human NCI-H460 cell proliferation by sulphorodhamine B assay. Type of data set: functional, cell-based.

Molecules are shown by their SMILES.

Sequence of DNA topoisomerase 2-alpha (Homo sapiens) (P11388 whole entry): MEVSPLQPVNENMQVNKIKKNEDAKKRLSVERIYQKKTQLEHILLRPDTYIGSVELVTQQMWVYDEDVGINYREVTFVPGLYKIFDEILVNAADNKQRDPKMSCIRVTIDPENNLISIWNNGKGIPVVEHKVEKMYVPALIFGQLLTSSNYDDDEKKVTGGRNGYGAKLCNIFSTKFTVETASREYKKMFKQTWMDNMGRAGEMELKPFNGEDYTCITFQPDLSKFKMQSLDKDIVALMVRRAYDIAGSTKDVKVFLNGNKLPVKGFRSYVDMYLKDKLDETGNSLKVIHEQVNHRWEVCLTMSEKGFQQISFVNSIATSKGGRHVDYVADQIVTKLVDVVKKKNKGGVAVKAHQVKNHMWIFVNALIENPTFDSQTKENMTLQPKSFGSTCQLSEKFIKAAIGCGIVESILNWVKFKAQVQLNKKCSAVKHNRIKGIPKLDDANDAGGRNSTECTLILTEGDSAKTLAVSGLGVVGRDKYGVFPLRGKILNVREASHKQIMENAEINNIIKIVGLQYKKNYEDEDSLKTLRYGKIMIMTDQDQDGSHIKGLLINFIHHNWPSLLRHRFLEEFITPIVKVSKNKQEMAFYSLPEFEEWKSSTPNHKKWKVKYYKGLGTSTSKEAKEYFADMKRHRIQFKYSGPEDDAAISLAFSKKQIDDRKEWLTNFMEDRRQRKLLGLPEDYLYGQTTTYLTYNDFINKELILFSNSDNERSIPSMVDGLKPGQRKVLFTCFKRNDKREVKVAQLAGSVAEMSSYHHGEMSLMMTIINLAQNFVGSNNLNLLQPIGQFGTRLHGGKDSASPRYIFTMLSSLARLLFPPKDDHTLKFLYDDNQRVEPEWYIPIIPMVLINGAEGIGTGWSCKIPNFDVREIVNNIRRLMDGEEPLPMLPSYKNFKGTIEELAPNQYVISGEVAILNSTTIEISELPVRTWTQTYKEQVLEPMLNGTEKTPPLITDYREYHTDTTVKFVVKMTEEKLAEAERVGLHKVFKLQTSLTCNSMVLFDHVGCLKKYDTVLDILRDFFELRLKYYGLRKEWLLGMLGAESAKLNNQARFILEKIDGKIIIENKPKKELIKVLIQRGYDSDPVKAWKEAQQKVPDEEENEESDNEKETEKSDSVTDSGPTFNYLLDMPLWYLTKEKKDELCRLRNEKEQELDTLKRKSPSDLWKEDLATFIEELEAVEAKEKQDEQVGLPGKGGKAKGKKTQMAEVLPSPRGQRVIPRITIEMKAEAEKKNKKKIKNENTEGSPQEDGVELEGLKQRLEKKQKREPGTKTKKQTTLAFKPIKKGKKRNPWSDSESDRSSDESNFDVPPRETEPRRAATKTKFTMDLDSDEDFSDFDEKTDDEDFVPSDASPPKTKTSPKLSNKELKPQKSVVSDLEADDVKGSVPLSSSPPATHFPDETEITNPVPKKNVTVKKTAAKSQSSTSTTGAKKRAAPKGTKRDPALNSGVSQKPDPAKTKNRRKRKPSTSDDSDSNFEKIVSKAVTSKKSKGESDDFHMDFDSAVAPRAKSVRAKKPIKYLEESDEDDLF

Regarding `O=C(O)c1cn(C2CC2)c2cc(N3CCNCC3)c(F)cc2c1=O` [CIPROFLOXACIN], the IC50 in the data set on K562 was more than 150 µM; with A549, 280 µM; in data set [1], more than 1000 µM; in the data set with A-431, 135 µM; in the data set with V79, more than 1000 µM; in the data set with KB it was 160 µM. Further, the IC50 in the data set with LoVo was 89 µM; in the data set with MCF7 [3] it was 476 µM; with HeLa [4] it was 800 µM; in the data set on HeLa [6] it was 270 µM; in the data set on MCF7 [7], 199 µM; in the data set on MCF7 [8], 76 µM. In addition, the IC50 in the data set with SK-MEL is 196 µM; in the data set with PC-3, 143 µM; with MG-63, 480 µM; with SW480, 128 µM; with MC3T3-E1, 120 µM; in the data set with EJ, 202 µM. Moreover, the results for the IC50 (in data set [10]; in the data set with NCI-H460 [11]) were 96 µM and 60 µM, respectively. Further, the MTD at 672 h in data set [2] is more than 80 mg/kg. The Activity amounted to 104 µM in [5] and 35% in the data set on NCI-H460 [9].

The values are drawn from ChEMBL document CHEMBL1154114, “7-((4-Substituted)piperazin-1-yl) derivatives of ciprofloxacin: synthesis and in vitro biological evaluation as potential antitumor agents” (Bioorg Med Chem, 2009).
